These results are taken from ChEMBL document CHEMBL3352559, “Synthesis and pharmacological investigation of aralkyl diamine derivatives as potential triple reuptake inhibitors” (Eur J Med Chem, 2014).

SMILES strings stand for the structures.

The test system of data set [1] is Rattus norvegicus. Put plainly: Toxicity in rat assessed as effect on locomotion at 30 mg/kg, po after 60 mins by spontaneous locomotor test. In kind it is organism-based. Also on record: dose 30 mg/kg, route oral. The note with it: in vivo, 1 h. The method, boiled down: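 Rats were dosed PO. 60 min later each was placed alone in an unfamiliar 40 cm × 40 cm × 50 cm plastic cage under dim light and sound attenuation. Spontaneous activity was monitored automatically at 5 min intervals for up to 30 min. Results are mean ± SEM versus vehicle.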

Data set [2] concerns Rattus norvegicus. Put plainly: Antidepressant activity in rat assessed as reduction in immobility time at 30 mg/kg, po by forced swimming test relative to control. In kind it is functional. The method, boiled down: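 Male rats were dosed PO with vehicle or compound. After 1 h each rat was placed in a clear glass cylinder (40 cm tall × 18 cm diameter) holding water at 25 ± 1 °C, 15 cm deep. Immobility time was recorded over a 6 min trial and compared with vehicle. Significant main effects were followed by Fisher's post hoc test.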

The target in data set [3] is T1, Sodium-dependent noradrenaline transporter (Homo sapiens, UniProt P23975). Put plainly: Inhibition of [3H]-NE uptake in human norepinephrine transporter expressed in HEK293 cells by scintillation counting. Type of data set: cell-based.
The target in data set [4] is T2, Sodium-dependent dopamine transporter (Homo sapiens, UniProt Q01959). Kind of data set: Inhibition of [3H]-DA uptake in human dopamine transporter expressed in HEK293 cells by scintillation counting. Type of data set: cell-based.
The target of data set [5] is T3, Sodium-dependent serotonin transporter (Homo sapiens, UniProt P31645). Put plainly: Inhibition of [3H]-serotonin uptake in human SERT expressed in HEK293 cells at 10 uM by scintillation counting. Type of data set: cell-based.
Target sequence in this assay (P31645 whole entry, looked up): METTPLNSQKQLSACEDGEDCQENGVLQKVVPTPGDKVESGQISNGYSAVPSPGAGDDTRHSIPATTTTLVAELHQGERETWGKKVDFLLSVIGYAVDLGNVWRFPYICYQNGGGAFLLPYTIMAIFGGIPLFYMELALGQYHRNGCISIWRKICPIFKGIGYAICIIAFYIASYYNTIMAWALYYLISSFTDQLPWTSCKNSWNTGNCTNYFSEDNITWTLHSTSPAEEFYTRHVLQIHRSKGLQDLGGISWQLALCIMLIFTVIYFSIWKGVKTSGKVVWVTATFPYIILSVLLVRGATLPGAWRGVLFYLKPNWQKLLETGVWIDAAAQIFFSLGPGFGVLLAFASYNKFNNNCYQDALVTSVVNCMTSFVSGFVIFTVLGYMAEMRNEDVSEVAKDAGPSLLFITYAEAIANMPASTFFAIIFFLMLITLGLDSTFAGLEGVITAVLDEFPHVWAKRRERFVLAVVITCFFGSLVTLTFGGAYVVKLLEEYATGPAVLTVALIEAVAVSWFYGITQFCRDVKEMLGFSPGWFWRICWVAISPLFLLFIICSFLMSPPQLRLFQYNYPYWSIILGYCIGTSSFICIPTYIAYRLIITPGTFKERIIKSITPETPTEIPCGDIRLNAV
Data set [6] has as its target T3, Sodium-dependent serotonin transporter. Put plainly: Inhibition of [3H]-serotonin uptake in human SERT expressed in HEK293 cells by scintillation counting. Type of data set: cell-based.
Target sequence in this assay (P31645 whole entry): as the sequence (P31645 whole entry, looked up) above
For data set [7], the system named is Rattus norvegicus. Put plainly: Antidepressant activity in po dosed rat assessed as reduction in immobility time by forced swimming test. Type of data set: functional, organism-based. The method, boiled down: (§1)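 Male rats dosed orally at 5, 10 or 20 mg/kg alongside vehicle and venlafaxine 30 mg/kg PO groups. 1 h post-dose, each rat placed in a glass cylinder (40 cm × 18 cm) holding 15 cm of 25 ± 1 °C water. Immobility time recorded over a 6 min trial; significant main effects followed by post hoc Fisher's test.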

Data set [8] has as its system Rattus norvegicus. Put plainly: Antidepressant activity in rat assessed as reduction in immobility time at 5 mg/kg, po by forced swimming test relative to control. In kind it is functional. The method, boiled down:
as §1

The test system of data set [9] is Rattus norvegicus. Kind of data set: Antidepressant activity in rat assessed as reduction in immobility time at 10 mg/kg, po by forced swimming test relative to control. In kind it is functional. The method, boiled down:
as §1

Data set [10] concerns Rattus norvegicus. Put plainly: Antidepressant activity in rat assessed as reduction in immobility time at 20 mg/kg, po by forced swimming test relative to control. Type of data set: functional. The method, boiled down: as §1
Data set [11] relates to Rattus norvegicus. Put plainly: Toxicity in rat assessed as effect on locomotion at 20 mg/kg, po after 60 mins by spontaneous locomotor test. Also on record: dose 20 mg/kg, route oral. In kind it is organism-based. To be noted: in vivo, 1 h. The method, boiled down: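 Rats dosed orally at 20 mg/kg, with vehicle and venlafaxine 30 mg/kg PO as controls; 60 min later placed singly in novel 40×40×50 cm cages under dim light with sound attenuation; activity recorded automatically in 5 min bins over 30 min; mean ± SEM.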

For data set [12], the target named is T1, Sodium-dependent noradrenaline transporter. Put plainly: Inhibition of [3H]-NE uptake in human norepinephrine transporter expressed in HEK293 cells at 10 uM by scintillation counting. Type of data set: cell-based.
Data set [13] deals with T2, Sodium-dependent dopamine transporter. Kind of data set: Inhibition of [3H]-DA uptake in human dopamine transporter expressed in CHO cells at 10 uM by scintillation counting.

T2 sequence (Q01959 whole entry): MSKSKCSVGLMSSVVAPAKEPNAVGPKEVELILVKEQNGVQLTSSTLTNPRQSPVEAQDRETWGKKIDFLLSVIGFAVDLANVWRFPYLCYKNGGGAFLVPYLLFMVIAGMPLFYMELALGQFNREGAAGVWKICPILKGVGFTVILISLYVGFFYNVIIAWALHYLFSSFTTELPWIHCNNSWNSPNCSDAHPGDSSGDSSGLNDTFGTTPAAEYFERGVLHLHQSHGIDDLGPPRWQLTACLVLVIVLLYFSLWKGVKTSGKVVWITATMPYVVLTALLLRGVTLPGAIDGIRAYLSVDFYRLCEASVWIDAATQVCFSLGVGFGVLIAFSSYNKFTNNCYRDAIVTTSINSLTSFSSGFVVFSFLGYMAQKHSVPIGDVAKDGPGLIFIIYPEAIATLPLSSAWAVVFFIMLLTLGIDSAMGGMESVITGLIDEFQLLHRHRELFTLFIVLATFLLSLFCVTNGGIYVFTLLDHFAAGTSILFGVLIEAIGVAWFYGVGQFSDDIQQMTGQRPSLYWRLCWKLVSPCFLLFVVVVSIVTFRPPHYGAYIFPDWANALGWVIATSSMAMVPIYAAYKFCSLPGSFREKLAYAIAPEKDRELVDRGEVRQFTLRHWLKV
T1 sequence (P23975 whole entry): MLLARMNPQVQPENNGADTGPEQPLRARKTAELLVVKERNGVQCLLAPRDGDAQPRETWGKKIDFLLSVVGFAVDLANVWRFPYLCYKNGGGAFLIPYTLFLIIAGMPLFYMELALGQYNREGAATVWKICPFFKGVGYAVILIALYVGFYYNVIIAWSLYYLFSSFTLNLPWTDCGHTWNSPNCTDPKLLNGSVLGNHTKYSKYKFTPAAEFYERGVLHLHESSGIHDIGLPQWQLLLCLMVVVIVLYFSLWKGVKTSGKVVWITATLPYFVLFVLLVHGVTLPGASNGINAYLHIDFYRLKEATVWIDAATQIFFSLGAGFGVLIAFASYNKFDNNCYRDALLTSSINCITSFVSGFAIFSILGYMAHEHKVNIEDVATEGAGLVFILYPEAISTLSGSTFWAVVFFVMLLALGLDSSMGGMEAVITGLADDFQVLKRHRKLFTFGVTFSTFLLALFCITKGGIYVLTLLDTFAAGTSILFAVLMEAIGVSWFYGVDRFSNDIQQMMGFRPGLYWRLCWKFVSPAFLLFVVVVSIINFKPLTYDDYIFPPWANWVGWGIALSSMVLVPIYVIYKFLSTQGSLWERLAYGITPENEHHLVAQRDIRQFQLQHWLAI

The inhibition in vivo is the share of the control response that was lost under treatment. For `COc1ccc(C(CN(C)C)C2(O)CCCCC2)cc1` (centres undefined) [VENLAFAXINE], the Activity entry in [1] was “Toxic”. Besides, the inhibition in vivo at 30 mg/kg in data set [2] was found to be 14%.

The term IC50 denotes the concentration that gives 50% inhibition. A lower IC50 goes with inhibition by little substance. What is called inhibition is the relative decrease from the control value, in per cent. Consider `CCN(CC)CCC(c1ccc(Cl)c(Cl)c1)N1CCCC1` (centres undefined), for which the IC50 was found to be 136 nM in data set [3] and 363 nM in data set [4]. The compound also returned an inhibition in data set [5] of 76.5%.

Regarding `Clc1ccc(C(CCN2CCOCC2)N2CCCC2)cc1Cl` (centres undefined), the half-maximal inhibitory concentration (IC50) in data set [6] came out at 389 nM; in [3] it was 68.9 nM; in [4], 238 nM. For the same compound, the inhibition entry in data set [7] is “Dose-dependent effect”. In data set [8], the inhibition in vivo at 5 mg/kg was 12%. In data set [9], the inhibition in vivo at 10 mg/kg stood at 17%. For the same compound, in data set [10], the inhibition in vivo at 20 mg/kg is 34%. For the same compound, the Activity entry in data set [11] is “Non-toxic”.

Compound `C1=C(Cc2ccccc2)CCN(CCC(c2csc3ccccc23)N2CCOCC2)C1` (centres undefined) came in with a half-maximal inhibitory concentration (IC50) in data set [4] of 852 nM. The inhibition was 65.4% in data set [5] and 79.1% in data set [12].

For `CC1CCCN(C(CCN2CCOCC2)c2ccc(Cl)c(Cl)c2)C1` (centres undefined), the inhibition in data set [5] is 30.5%; in data set [12] it was 35.3%; in [13], 54.3%.

Turning to `CN(C)CCC(c1csc2ccccc12)N1CCCC1` (centres undefined), the IC50 in data set [6] worked out at 425 nM; in [3] it was 250 nM; in data set [4], 986 nM.

In the case of `C1=C(Cc2ccccc2)CCN(CCC(c2csc3ccccc23)N2CCCC2)C1` (centres undefined), the IC50 in [6] was 621 nM; in data set [3] it was 157 nM; in data set [4], 325 nM.

Regarding `COc1ccc2cc(C(CCN3CC=C(Cc4ccccc4)CC3)N3CCCC3)ccc2c1Cl` (centres undefined), the inhibition in [5] stood at 79.9%; in data set [12], 73.5%; in data set [13], 79.5%.

For the compound `CN(C)CCC(c1ccc(Cl)c(Cl)c1)N1CCCCC1` (centres undefined), the IC50 in data set [6] stood at 546 nM; in data set [3], 634 nM; in data set [4] it was 602 nM.

Regarding `COc1ccc2cc(C(CCN(C)C)N3CCCC3)ccc2c1Cl` (centres undefined), the figures for the half-inhibitory concentration (IC50) in data set [6], in data set [3] and in [4] were 338 nM, 374 nM and 8190 nM, respectively.

Regarding `Clc1ccc(C(CCN2CC=C(Cc3ccccc3)CC2)N2CCCC2)cc1Cl` (centres undefined), the 50% inhibitory concentration (IC50) in data set [3] turned out to be 426 nM; in [4], 291 nM. The inhibition in [5] was 79.1%.

For `CN(C)CCC(c1ccc(F)cc1)N1CCCC1` (centres undefined), the inhibition in data set [5] is 70.2%; in [12], 68.9%; in [13], 46.6%.

For `CN(CCC(c1ccc(Cl)c(Cl)c1)N1CCOCC1)Cc1ccccc1` (centres undefined), the inhibition was 35.6% in [5], 50.6% in [12] and 3.4% in data set [13].

Take `CN(C)CCC(c1ccc(Cl)c(Cl)c1)N1CCCC1` (centres undefined): the IC50 in data set [6] was 501 nM; in [3] it was 206 nM; in [4], 357 nM. In addition, the inhibition result in data set [7] was “Dose-dependent effect”. Further, the inhibition in vivo at 5 mg/kg in data set [8] was found to be 18%. In addition, the inhibition in vivo at 10 mg/kg in data set [9] came to 25%. For the same compound, the inhibition in vivo at 20 mg/kg in data set [10] amounted to 36%. The Activity result in data set [11] is recorded as “Non-toxic”.

Consider `Clc1ccc(C(CCN2CCOCC2)N2CCOCC2)cc1Cl` (centres undefined), for which the inhibition was found to be 73.8% in [5], 4.9% in data set [12] and 54.4% in [13].

Take `Clc1ccc(C(CCN2CCCCC2)N2CCOCC2)cc1Cl` (centres undefined): the figures for the inhibition in data set [5], in data set [12] and in [13] were 59.9%, 74% and 68.1%, respectively.

`CN(CCC(c1ccc(F)cc1F)N1CCOCC1)Cc1ccccc1` (centres undefined): the inhibition came to 24.1% in [5], 5.3% in data set [12] and 46.2% in data set [13].

On to `CN(C)CCC(c1ccc(C(F)(F)F)cc1)N1CCOCC1` (centres undefined), for which the inhibition came to 46.2% in data set [5], 83.2% in [12] and 8.5% in data set [13].

With `COc1ccc2cc(C(CCN(C)Cc3ccccc3)N3CCOCC3)ccc2c1Cl` (centres undefined), the inhibition was 47.3% in [5], 49.5% in data set [12] and 2.5% in data set [13].

For `CN(C)CCC(c1ccc(C(F)(F)F)cc1)N1CCCC1` (centres undefined), the values for the inhibition in [5], in data set [12] and in data set [13] were 57.6%, 77.4% and 37.1%, respectively.

With `CN(C)CCC(c1ccc(Cl)c(Cl)c1)N1CCNCC1` (centres undefined), the results for the IC50 in [6] and in [3] were 399 nM and 428 nM, respectively. Also, in data set [13], the inhibition is 80.1%.

As for `CN(C)CCC(c1ccc(F)cc1F)N1CCOCC1` (centres undefined), the inhibition in data set [5] was 55.6%; in data set [12], 19.4%; in [13], 50.7%.

Take `CN(C)CCC(c1ccc(F)cc1)N1CCCCC1` (centres undefined): the inhibition in data set [5] was found to be 62.7%; in data set [12] it was 87.6%; in data set [13], 40.1%.

For the compound `CNCCC(c1ccc(F)cc1F)N1CCOCC1` (centres undefined), the concentration for half-maximal inhibition (IC50) in [3] came to 328 nM. Also, the inhibition in data set [5] is 86.1%; in [13], 42%.

As to `COc1ccc(C(CCN(C)C)N2CCOCC2)cc1` (centres undefined), the inhibition in data set [5] was 25.9%; in data set [12], 29.3%; in data set [13] it was 22.9%.

`CN(C)CCC(c1cc2ccccc2s1)N1CCCC1` (centres undefined): the figures for the IC50 in [6], in data set [3] and in [4] were 401 nM, 495 nM and 863 nM, respectively.

On to `Cc1ccc(C(CCN(C)C)N2CCOCC2)cc1` (centres undefined), for which the inhibition turned out to be 39.2% in data set [5], 40.4% in data set [12] and 25.8% in data set [13].

In the case of `CN(C)CCC(c1ccc(F)cc1)N1CCOCC1` (centres undefined), the inhibition in data set [5] amounted to 50.7%; in data set [12], 74.2%; in data set [13] it was 6.4%.

Consider `CCOC(=O)C1CCCN(C(CCN2CCOCC2)c2ccc(Cl)c(Cl)c2)C1` (centres undefined), for which the inhibition in [5] was determined as 34.9%; in data set [12], 19%; in data set [13], 36.6%.

`C1=C(Cc2ccccc2)CCN(CCC(c2csc3ccccc23)N2CCCCC2)C1` (centres undefined): the 50% inhibitory concentration (IC50) in data set [6] amounted to 905 nM. For the same compound, the inhibition in data set [12] was determined as 52.7%; in data set [13], 77.4%.

In the case of `CN(CCC(c1cc2ccccc2s1)N1CCOCC1)Cc1ccccc1` (centres undefined), the inhibition is 30.3% in [5], 37.8% in [12] and 41.9% in data set [13].

`C1=C(Cc2ccccc2)CCN(CCC(c2csc3ccccc23)N2CCNCC2)C1` (centres undefined) had an IC50 in data set [3] of 635 nM. The inhibition in data set [5] is 73.9%; in data set [13], 83.9%.

For `CN(C)CCC(c1csc2ccccc12)N1CCOCC1` (centres undefined), the IC50 in [6] was found to be 1190 nM; in data set [3], 2540 nM. In addition, the inhibition in data set [13] was found to be 56.8%.

For the compound `CN(C)CCC(c1ccc(Cl)cc1)N1CCOCC1` (centres undefined), the figures for the inhibition in [5], in data set [12] and in [13] were 58.5%, 52.5% and 35.7%, respectively.

Take `CN(C)CCC(c1cc2ccccc2s1)N1CCOCC1` (centres undefined): the results for the IC50 in data set [6] and in data set [3] were 449 nM and 1460 nM, respectively. The compound also displayed an inhibition in data set [13] of 66.8%.
